Shown are actives, neighbours in structure and some others; about 3.2% of the full set was active somewhere.
Pemphigus Ab inh – human desmoglein-3 autoantibody binding inhibition; P32926; DSG3-coupled beads, scFv-anti-DSG3-GFP binding, flow cytometry; stronger effect = lower value; binding (percent of control), % at 10 µM; actives 0.48% (n = 310,000); AID 588358;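 active means binding more than 3 SD below its plate's average and above zero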;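 further: hits lower antibody fragment binding to DSG3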
Apaf1 inhib – human Apaf-1 inhibition; reconstituted apoptosome caspase-3 activity, DEVD-Rh110 fluorescence; O14727; actives 0.71% (n = 330,000); AID 489030; inhibition, % at 20 µM; active means inhibition of at least 40% at 20 µM;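 further: plate controls were DMSO wells for no effect and DEVD-CHO caspase inhibitor wells for full effect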
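Assay system: Apoptosome proteins | Medium: pH 7.5 Hepes buffer with CHAPS, BSA, DTT | Also added: Cytochrome c and DEVD-Rh110 substrate | Times: 30 min plus 50 min, RT | Detection: Rhodamine 110 fluorescence at Ex 480/Em 540 nm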
MEKK3 PB1 HTS – MEKK3-MEK5 PB1 interaction, increase or decrease; Q99759; bead-based flow cytometry, Alexa488-MEK5 binding to MEKK3; actives lie on both sides; 0 = blocked by unlabeled MEK5, 100 = vehicle; binding response (% of control), % at 10 µM; actives 1.4% (n = 290,000); AID 1529;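 active means binding response more than 3 SD above or below the average of its plate-row segment, actives on both sides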;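 further: Alexa488 bead fluorescence after subtracting the streptavidin-only scavenger bead signal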
Target sequence (Q99759 whole entry, looked up): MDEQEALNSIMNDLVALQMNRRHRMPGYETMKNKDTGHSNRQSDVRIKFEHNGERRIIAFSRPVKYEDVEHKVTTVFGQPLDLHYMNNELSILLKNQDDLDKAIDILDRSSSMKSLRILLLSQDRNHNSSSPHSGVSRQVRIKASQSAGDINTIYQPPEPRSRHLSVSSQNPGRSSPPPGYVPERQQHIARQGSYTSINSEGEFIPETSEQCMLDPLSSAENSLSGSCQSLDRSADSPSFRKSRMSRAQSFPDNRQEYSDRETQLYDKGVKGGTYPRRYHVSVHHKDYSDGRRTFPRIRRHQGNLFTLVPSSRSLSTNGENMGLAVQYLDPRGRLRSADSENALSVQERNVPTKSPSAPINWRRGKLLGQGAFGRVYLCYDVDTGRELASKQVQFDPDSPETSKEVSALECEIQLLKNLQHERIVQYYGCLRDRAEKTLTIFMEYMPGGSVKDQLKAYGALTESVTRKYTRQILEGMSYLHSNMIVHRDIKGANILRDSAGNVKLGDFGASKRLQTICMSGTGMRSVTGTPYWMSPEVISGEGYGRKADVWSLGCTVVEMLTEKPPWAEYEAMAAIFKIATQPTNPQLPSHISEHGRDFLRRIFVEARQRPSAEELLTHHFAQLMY
MEKK2mut PB1 HTS – signal of MEK5 binding to mutant human MEKK2 PB1 domain; bead flow cytometry, Alexa488-MEK5 binding to MEKK2 mutant; percent response, % at 10 µM; actives 0.35% (n = 290,000); AID 1530; in the data active means percent response above about 24%, passing the limit was not always enough
UBC13 polyUb – inhibitors of human UBC13 polyubiquitin chain formation; P61088; AID 485273; inhibition, % at 20 µM; actives 0.47% (n = 330,000); TR-FRET; in the data active means inhibition above about 45%, passing the limit was not always enough
MEKK2 WT-MEK5 – raises or lowers MEK5 binding to wildtype human MEKK2 PB1 domain; bead flow cytometry, Alexa488-MEK5 binding to MEKK2 WT; actives lie on both sides; binding response (% of control), % at 10 µM; actives 1.1% (n = 290,000); AID 1531; in the data active means binding response below about 67% or above about 130%
MEKK2wt confirm – raises or lowers MEK5 binding to wildtype human MEKK2, retest; shares compounds with MEKK3 PB1 HTS; bead flow cytometry, Alexa488-MEK5 binding to MEKK2 WT; actives lie on both sides; binding response (% of control), % at 10 µM; actives 2.4% (n = 5,900); in the data active means binding response below about 16% or above about 210%; inactive means in between
MEKK2mut-MEK5 – signal of MEK5 binding to mutant human MEKK2, retest | shares compounds with MEKK3 PB1 HTS | bead flow cytometry, Alexa488-MEK5 binding to MEKK2 mutant | percent response, % at 10 µM | actives 2% (n = 5,900) | AID 1893; in the data active means percent response mostly above about 71%, no sharp cut-off; inactive means mostly below about 38%;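 further: higher means compound restores mutant binding toward wildtype level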
MEKK3-MEK5 inh – confirmation of inhibitors of MEK5 binding to human MEKK3. shares compounds with MEKK3 PB1 HTS. binding response (% of control), % at 10 µM. bead flow cytometry, Alexa488-MEK5 binding to MEKK3; stronger effect = lower value. actives 1.8% (n = 5,900);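 active means binding response below 72% of control, or above a set upper limit, though filed actives all read lower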;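 further: 100% = DMSO only wells and 0% = binding blocked by excess unlabeled MEK5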
Starred values were filed as active, the others as inactive; ? = inconclusive; . = not tested or not shown; [ ] = another dose, or the depositor's remark.

SMILES | Pemphigus Ab inh | Apaf1 inhib | MEKK3 PB1 HTS | MEKK2mut PB1 HTS | UBC13 polyUb | MEKK2 WT-MEK5 | MEKK2wt confirm | MEKK2mut-MEK5 | MEKK3-MEK5 inh
Nc1nc(-c2c[nH]c3ccccc23)cs1 | . | 1 | 83 | 69* | -10 | -7.0*[inhibitor] | 83 | -3 | 90
O=C(COC(=O)C1CCC(=O)N1)Nc1ccccc1Br (stereo not drawn) | 96 | -8 | 128* | -2 | 0 | 109 | 102 | -3 | 102
COc1ccc(NC(=O)c2nc[nH]c2C(=O)N2CCC(C)CC2)cc1 | 96 | 3 | 75*[inhibitor] | -7 | 2 | 101 | 100 | -1 | 101
O=C(Nc1ccc2nc(-c3ccco3)c(-c3ccco3)nc2c1)N1CCN(c2ccccn2)CC1 | 108 | 13 | 100 | 2 | 11 | 91 | . | . | .
Cc1cc(C(=O)NC2CCCCCCC2)ccc1[N+](=O)[O-] | 103 | -13 | . | . | -2 | . | . | . | .
COC(=O)c1ccc(CSc2nnc(NC(C)C)s2)o1 | 99 | 15 | 71*[inhibitor] | -2 | 5 | 84 | 108 | 0 | 101
O=C(CSc1ccc2ccccc2c1)NC1CCCc2ccccc21 (stereo not drawn) | 94 | 17 | 130* | 1 | -1 | 107 | 100 | 1 | 102
Nc1nonc1-n1nnc(C(=O)N/N=C/c2ccc(OCc3cccc(Cl)c3)cc2)c1CN1CCCCC1 | 93 | 16 | 97 | -3 | -14 | 87 | . | . | .
Oc1ccc2cccnc2c1 | 116 | -1 | 99 | 4 | -4 | 97 | . | . | .
O=C(/C=C/Nc1ccc(Cc2ccc(N/C=C/C(=O)C(F)(F)F)cc2)cc1)C(F)(F)F | 99 | 6 | 134* | 0 | -17 | 102 | 103 | 0 | 102
C[C@H]1CN=C(N(C)C)N1CC1CCCCC1 | 94 | 12 | . | . | 6 | . | . | . | .
CN(C)CCCN(C(=O)CCc1ccccc1)c1nc2ccc(Br)cc2s1 | 93 | 25 | 113 | 43 | 18 | 233* | 176 | 42 | 108
COc1cc(OC)cc(OCC(O)Cn2ccnc2C)c1 (stereo not drawn) | . | 0 | 2.0*[inhibitor] | -21 | 4 | 2.0*[inhibitor] | 95 | -6 | 102
O=C(CNc1ccc(Br)cc1)c1ccc(Br)s1 | 122 | 12 | 100 | -6 | -4 | 95 | . | . | .
CC1=CC(=C(C#N)C#N)C=C(C)N1CCN1CCN(C(=O)Nc2ccc(Cl)c(Cl)c2)CC1 | 116 | 4 | 111 | 6 | 20 | 111 | . | . | .
O=C(Nc1ccc(Oc2cccnc2)cc1)C1CCN(Cc2ccccc2F)CC1 | 96 | -12 | 100 | 0 | 0 | 102 | . | . | .
CC1CCCCN1C(=O)COc1ccccc1F (stereo not drawn) | 97 | 6 | 135* | 0 | 0 | 113 | 104 | 0 | 103
O=C(c1nn(-c2ccccc2)c(=O)c2ccccc12)N1CCN(c2ccccn2)CC1 | 93 | -3 | 66*[inhibitor] | -5 | -8 | 78 | 102 | 1 | 99
CC(=O)c1cccc(NC(=O)CCC2CCCC2)c1 | 124 | 11 | 2.0*[inhibitor] | -21 | -8 | 2.0*[inhibitor] | 103 | 1 | 101
Cn1ncc(N=Cc2c(O)ccc3ccccc23)c1C(=O)N1CCOCC1 | 103 | 7 | 108 | 4 | 3 | 109 | . | . | .
CCC/C=C1/CCCOC(C(=O)NCCNCCO)(C(F)(F)F)C1 (stereo not drawn) | 102 | 6 | 71*[inhibitor] | -7 | 1 | 81 | 97 | 3 | 97
CCOc1ccccc1N1CCN(S(=O)(=O)c2ccc(Cl)s2)CC1 | 105 | 14 | 98 | 2 | -11 | 92 | . | . | .
Cc1cc(/C=C(\C#N)C(=O)NCc2ccccc2)c(C)[nH]1 | 98 | . | . | . | . | . | . | . | .
CCOCc1c(C(=O)OCC(=O)NCc2ccc(F)cc2)oc2ccccc12 | ? | 0 | . | . | -4 | . | . | . | .
NCCCC[C@@H](C(=O)N1CCNCC1)n1cc([C@@H](N)CC(N)=O)nn1 | 101 | 1 | . | . | 0 | . | . | . | .
SMILES | Pemphigus Ab inh | Apaf1 inhib | MEKK3 PB1 HTS | MEKK2mut PB1 HTS | UBC13 polyUb | MEKK2 WT-MEK5 | MEKK2wt confirm | MEKK2mut-MEK5 | MEKK3-MEK5 inh
CN(C)CCCN1c2ccccc2Sc2ccc3ccccc3c21 | 136 | . | . | . | . | . | . | . | .
CCC(C)N=C1SCC(C)(/C=N/O)S1 (stereo not drawn) | 100 | 4 | 128* | 6 | -4 | 135* | 91 | -5 | 95
CC(=O)Nc1sc(/C(C#N)=C/c2ccc(Cl)c(Cl)c2)nc1-c1ccc(C)cc1 | 126 | . | 118 | 104* | . | 25* | 87 | -13 | 99
Cc1ccc(-c2nn(CCC(N)=O)c(=O)c3ccccc23)cc1 | 124 | 1 | 100 | 3 | 2 | 101 | . | . | .
CCN(CC)CCn1c(=N)n(CC(O)COc2cccc(C)c2)c2ccccc21 (stereo not drawn) | . | 25 | 111 | 8 | 16 | 131 | . | . | .
O=C(O)CCN1C(=O)C2C3CC(C2C1=O)C1C(c2ccccc2)c2sc(=O)n(-c4ccccc4)c2SC31 (stereo not drawn) | 105 | 3 | 129* | 0 | -12 | 112 | 99 | 3 | 99
O=C(CN1CCN(C(=O)C2CCN(C(=O)/C=C/c3ccccc3)CC2)CC1)Nc1ccccc1Cl | 102 | 11 | . | . | -7 | . | . | . | .
COc1cc(C(=O)NCCOc2ccc(Cl)cc2)ccc1OCc1c(C)noc1C | ? | -3 | . | . | -6 | . | . | . | .
Cc1ccc(S(=O)(=O)NCCC(=O)N2CCC(Cc3ccccc3)CC2)cc1 | 107 | 16 | . | . | 0 | . | . | . | .
NS(=O)(=O)c1ccc(CCNCc2ccccc2OCc2ccc(Cl)cc2)cc1 | 109 | 19 | 106 | 8 | 25 | 145* | 129 | 16 | 108
CC(=O)NC1=NN(C(C)=O)C2(CCCC2)S1 | 105 | 5 | 132* | 0 | -6 | 119 | 107 | 6 | 105
COC(=O)c1cc(C)sc1NC(=O)C1CC(=O)NN1Cc1ccccc1 (stereo not drawn) | 93 | -1 | 137* | 1 | 12 | 108 | 98 | -1 | 104
C=C1CCN([C@H](C(=O)NCc2ccc(Cl)cc2)C(C)C)S(=O)(=O)c2ccccc21 | 108 | 13 | 80*[inhibitor] | -3 | -3 | 96 | 95 | -5 | 97
CCOC(=O)C1=C(C)N(C)C(=O)NC1c1c(O)ccc2ccccc12 (stereo not drawn) | 94 | 4 | 102 | 5 | 7 | 99 | . | . | .
